According to ChEMBL document CHEMBL4007452, “Discovery of an Orally Selective Inhibitor of Signal Transducer and Activator of Transcription 3 Using Advanced Multiple Ligand Simultaneous Docking” (J Med Chem, 2017):
pIC50: −log10 of the molar value. Active and inactive are the calls of the source. No cut-off for these calls is given here.

How the values were obtained:
[1] = biological target: T1, Signal transducer and activator of transcription 1-alpha/beta (Homo sapiens) (UniProt P42224); test: Inhibition of STAT1 dimerization in human MDA-MB-231 cells assessed as inhibition of STAT1-STAT1 DNA binding activity at 5 uM after 24 hrs by EMSA; assay type: cell-based
T1 sequence (whole entry): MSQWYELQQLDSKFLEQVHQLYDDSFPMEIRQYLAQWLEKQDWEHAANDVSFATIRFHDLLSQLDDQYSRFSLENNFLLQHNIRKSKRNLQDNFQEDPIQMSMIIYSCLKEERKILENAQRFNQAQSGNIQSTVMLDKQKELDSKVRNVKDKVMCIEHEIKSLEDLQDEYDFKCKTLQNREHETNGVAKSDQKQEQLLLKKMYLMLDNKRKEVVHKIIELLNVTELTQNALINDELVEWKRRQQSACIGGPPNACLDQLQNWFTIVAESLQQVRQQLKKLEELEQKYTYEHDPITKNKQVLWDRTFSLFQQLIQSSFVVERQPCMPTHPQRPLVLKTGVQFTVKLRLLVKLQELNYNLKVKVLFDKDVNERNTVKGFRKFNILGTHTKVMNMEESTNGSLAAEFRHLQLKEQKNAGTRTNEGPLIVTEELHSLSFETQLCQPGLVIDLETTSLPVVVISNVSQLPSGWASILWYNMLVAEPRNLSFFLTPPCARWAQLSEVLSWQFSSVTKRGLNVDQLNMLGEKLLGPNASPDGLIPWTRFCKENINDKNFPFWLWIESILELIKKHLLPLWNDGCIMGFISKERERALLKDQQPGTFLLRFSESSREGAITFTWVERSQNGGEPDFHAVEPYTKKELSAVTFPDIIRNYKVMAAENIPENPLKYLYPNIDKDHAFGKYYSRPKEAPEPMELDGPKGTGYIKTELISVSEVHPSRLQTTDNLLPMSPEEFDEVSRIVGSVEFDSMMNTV
Outline: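 MDA-MB-231 cells were treated at 5 µM for 0-24 h before nuclear extract preparation. Extracts were incubated with biotin-labeled probe for 30 min at room temperature, then analysed by EMSA.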

[2] = biological target: Signal transducer and activator of transcription 3 (Homo sapiens, UniProt P40763); details: 5 to 10 uM
Signal transducer and activator of transcription 3, sequence (P40763 whole entry): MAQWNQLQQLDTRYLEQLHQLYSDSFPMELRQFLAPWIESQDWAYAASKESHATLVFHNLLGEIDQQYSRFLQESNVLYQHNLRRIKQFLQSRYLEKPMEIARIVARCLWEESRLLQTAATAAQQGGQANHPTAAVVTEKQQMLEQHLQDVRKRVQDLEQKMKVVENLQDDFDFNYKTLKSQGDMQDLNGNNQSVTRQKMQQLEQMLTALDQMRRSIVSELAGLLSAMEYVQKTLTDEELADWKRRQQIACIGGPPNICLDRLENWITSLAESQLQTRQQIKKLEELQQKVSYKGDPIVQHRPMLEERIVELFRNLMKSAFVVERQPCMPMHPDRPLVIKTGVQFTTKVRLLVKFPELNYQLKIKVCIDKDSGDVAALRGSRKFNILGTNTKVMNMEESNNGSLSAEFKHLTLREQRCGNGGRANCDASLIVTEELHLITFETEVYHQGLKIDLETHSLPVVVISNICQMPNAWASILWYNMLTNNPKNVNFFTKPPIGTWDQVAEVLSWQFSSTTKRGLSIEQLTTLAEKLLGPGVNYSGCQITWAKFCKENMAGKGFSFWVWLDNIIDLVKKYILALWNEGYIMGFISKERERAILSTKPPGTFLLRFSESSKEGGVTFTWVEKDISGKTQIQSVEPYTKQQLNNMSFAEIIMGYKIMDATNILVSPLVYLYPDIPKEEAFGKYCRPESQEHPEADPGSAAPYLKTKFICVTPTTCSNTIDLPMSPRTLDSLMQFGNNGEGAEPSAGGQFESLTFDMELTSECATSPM

[3] = biological target: T2, Signal transducer and activator of transcription 5B (Homo sapiens) (UniProt P51692); test: Binding affinity to STAT5B (unknown origin) after 30 mins by fluorescence polarization assay
T2 sequence (whole entry): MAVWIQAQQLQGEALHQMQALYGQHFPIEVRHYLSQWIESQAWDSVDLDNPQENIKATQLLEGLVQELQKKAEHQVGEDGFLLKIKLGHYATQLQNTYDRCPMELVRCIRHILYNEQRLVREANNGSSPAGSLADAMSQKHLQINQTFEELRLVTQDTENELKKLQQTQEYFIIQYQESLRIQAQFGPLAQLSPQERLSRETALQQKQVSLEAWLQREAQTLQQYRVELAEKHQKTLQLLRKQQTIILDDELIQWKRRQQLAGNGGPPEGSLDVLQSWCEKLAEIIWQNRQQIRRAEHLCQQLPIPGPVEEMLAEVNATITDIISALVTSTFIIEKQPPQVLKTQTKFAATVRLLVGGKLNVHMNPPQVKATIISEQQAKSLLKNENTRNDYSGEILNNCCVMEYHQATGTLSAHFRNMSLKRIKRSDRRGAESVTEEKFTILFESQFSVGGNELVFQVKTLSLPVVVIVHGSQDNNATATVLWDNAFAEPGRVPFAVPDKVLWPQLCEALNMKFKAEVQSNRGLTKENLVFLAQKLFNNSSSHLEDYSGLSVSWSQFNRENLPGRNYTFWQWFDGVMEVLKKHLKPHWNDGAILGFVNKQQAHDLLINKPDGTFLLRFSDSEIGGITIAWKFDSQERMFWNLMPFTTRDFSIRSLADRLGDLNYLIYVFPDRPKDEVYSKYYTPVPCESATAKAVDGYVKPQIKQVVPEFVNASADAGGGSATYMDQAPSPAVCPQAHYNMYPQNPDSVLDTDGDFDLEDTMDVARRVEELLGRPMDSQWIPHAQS
Outline: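 A competitive fluorescence polarization assay measured displacement of fluorescent phosphopeptide from the SH2 domain of purchased STAT1 or STAT5 protein, using the corresponding peptides.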

[4] = MRT (0 to t) in Sprague-Dawley rat plasma at 1 mg/kg, iv measured after 24 hrs by UPLC analysis; assay type: ADME, organism-based
Outline: (§1)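 Rat plasma sampled from 2 min to 24 h after a single i.v. (1 mg/kg) or p.o. (10 mg/kg) dose. Parameters were derived from the concentration-time profiles. The bioanalytical method was validated to FDA guidelines for selectivity, linearity, LLOQ, accuracy, precision, recovery, matrix effect and stability.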

Mus musculus = test: In vivo inhibition of STAT3 in po dosed BALB/c nude mouse xenografted with human MDA-MB-231 assessed as reduction in p-STAT3 level administered as qd for 32 days by DAB-staining based IHC analysis; assay type: functional, organism-based
Outline: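 Fixed sections of MDA-MB-231 xenograft tumors from orally dosed nude mice were immunostained for p-STAT3, with positive cells visualized by DAB.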

[5] = biological target: T1, Signal transducer and activator of transcription 1-alpha/beta (Homo sapiens); test: Inhibition of STAT1 in human MDA-MB-231 cells assessed as reduction in CDK2 mRNA level at 5 to 10 uM by RT-PCR analysis; assay type: cell-based
Outline: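 Total RNA was extracted from treated MDA-MB-231 cells and 1 µg reverse-transcribed. qPCR ran 95 °C 5 min, then 40 cycles of 95 °C 10 s, 60 °C 15 s and 72 °C 15 s, followed by a melt curve from 60 to 95 °C.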

[6] = AUC (0 to t) in Sprague-Dawley rat plasma at 10 mg/kg, po measured after 24 hrs by UPLC analysis; assay type: ADME, organism-based; design: time < 24 hr, dose 10 mg/kg, route oral; outline: as §1
[7] = Oral bioavailability in Sprague-Dawley rat at 10 mg/kg measured after 24 hrs by UPLC analysis; assay type: ADME, organism-based; details: in vivo
[8] = biological target: T1, Signal transducer and activator of transcription 1-alpha/beta (Homo sapiens); test: Inhibition of STAT1 in human MDA-MB-231 cells assessed as reduction in STAT1 phosphorylation at Y701 site at 2.5 to 10 uM after 12 hrs by immunoblot analysis; assay type: cell-based
CCRF S-180 = test: Antiproliferative activity against mouse S180 cells after 24 hrs by MTT assay; details: CCRF S-180, 24 h
[9] = Antiproliferative activity against human UW288-1 cells after 24 hrs by MTT assay; assay type: functional, cell-based; details: UW288-1, 24 h
Outline: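 Cells were seeded at 3000 per well and incubated 24 h at 37 °C. Compounds were added in triplicate with 10% FBS: 0.1-10 or 0.1-20 µM for cancer lines, 3.125-400 µM for MCF-10A. Viability was read by MTT absorbance at 595 nm, with IC50 fitted from the curves. DMSO stocks were 20 mM.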

[10] = Terminal half life in Sprague-Dawley rat plasma at 1 mg/kg, iv measured after 24 hrs by UPLC analysis; assay type: ADME, organism-based; details: read-out: beta t1/2 (converted)
Outline: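 Rats dosed i.v. or p.o. Plasma concentrations followed from 2 min to 24 h after dosing. The bioanalytical method was validated to FDA guidelines for selectivity, linearity, LLOQ, accuracy, precision, recovery, matrix effect and stability.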

NS(=O)(=O)c1cccc2c1C(=O)C=C(Nc1ccccc1N1CCNCC1)C2=O
inhibition [1]: Active
inhibition [2]: Active
Activity [3]: inactive
MRT last at 24 h [4]: 33 min
inhibition (Mus musculus): Dose-dependent effect
inhibition [5]: inactive
AUC(0-t) at 24 h [6]: 850 ng·h/mL
bioavailability [7]: 44.7%
inhibition [8]: inactive
pIC50 (CCRF S-180): 6.38
pIC50 [9]: 5.55
half-life [10]: 42.6 min
